Rows were chosen to be rich in hits. Some 1.6% of all compounds tested hit in one or more screens of this group.
UCH37 DUB inh: blocks the human deubiquitinase UCH37. Q9Y5K5. purified proteasome/UCH37, Ub-AMC cleavage fluorescence. inhibition, % (no concentration beside the values). 0.33% of 330,000 active;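 active = mean inhibition over replicate wells above about 20%, limit read from the data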;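 note: 0% = compound-free wells with enzyme and 100% = wells lacking proteasome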
Target sequence (Q9Y5K5 whole entry, looked up): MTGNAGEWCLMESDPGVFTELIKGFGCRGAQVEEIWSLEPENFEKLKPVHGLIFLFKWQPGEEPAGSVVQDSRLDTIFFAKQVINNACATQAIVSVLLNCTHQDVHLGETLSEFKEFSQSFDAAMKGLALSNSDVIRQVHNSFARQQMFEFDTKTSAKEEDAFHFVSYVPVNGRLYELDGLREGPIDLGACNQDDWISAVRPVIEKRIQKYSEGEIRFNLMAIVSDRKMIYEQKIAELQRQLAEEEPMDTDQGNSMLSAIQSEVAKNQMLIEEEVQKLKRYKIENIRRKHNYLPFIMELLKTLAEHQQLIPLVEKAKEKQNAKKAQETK
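Test system – human UCH37 enzyme supplied as purified proteasome complex · Incubation – 30 min preincubation with enzyme, 25 min cleavage at room temperature · Detection – AMC fluorescence from Ub-AMC cleavage, excitation 355 nm, emission 460 nm · Benchmarks – no-proteasome wells (full inhibition) and compound-free wells (no inhibition)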
HKDC1 inhibitor: inhibitors of human hexokinase HKDC1; AID 493160; inhibition, % at 20 µM; 0.16% of 340,000 active; recombinant HKDC1, G6PDH/diaphorase resazurin coupled fluorescence;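 active = inhibition above about 35% when tested at 20 µM, limit read from the data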;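 note: plate controls were DMSO wells with enzyme for no effect and DMSO wells lacking enzyme for full effect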
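Assay system – recombinant HKDC1 (HK5) hexokinase enzyme, produced in-house · Input – HKDC1 at 5 µg/mL · Reagent – glucose plus 1 mM ATP as hexokinase substrates · Timing – 90 min reaction incubation at room temperature, dark · Measured by – G6PDH/diaphorase-coupled fluorescence, 1 mM NADP, 100 µM resazurin, 525/613 nm · Benchmarks – DMSO-enzyme wells negative, buffer-substituted wells positive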
CTSL1 counter: counter-screen for PFM18AAP inhibitors: inhibitors of F. hepatica cathepsin L1; recombinant F. hepatica cathepsin L1, Z-Leu-Arg-MCA fluorescence; inhibition, % at 5.96 µM; 0.49% of 300,000 active; AID 1906;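 active = inhibition above the mean of all tested compounds plus 3 SD, set per screening campaign, cut at about 17% in these data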;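 note: 0% = plate median of test compound wells and 100% = 1 µM Z-Phe-Ala-diazomethylketone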
PAD4 FP inh: blocks human protein arginine deiminase 4. recombinant PAD4, RCA probe fluorescence polarization. inhibition, % at 6.36 µM. 0.41% of 330,000 active. Q9UM07;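 active = percent inhibition above a cutoff equal to the mean of all tested compounds plus 3 SD, cut at about 15% in these data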;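 note: 0% = PAD4 with RCA probe and DMSO and 100% = probe without PAD4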
GSTO1 counter: counter-screen for RBBP9 inhibitors: inhibitors of human GSTO1; AID 1974; inhibition, % at 5.96 µM; P78417; recombinant GSTO1, activity-based probe fluorescence polarization; 1.1% of 300,000 active;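 active = inhibition above the campaign mean inhibition plus 3 SD, cut at about 35% in these data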;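 note: 0% = GSTO1-1 with DMSO and 100% = wells lacking GSTO1-1 enzyme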
TDP2 absorb: TDP2 (human) inhibition, absorbance primary screen | inhibition, % at 12.8 µM | 0.34% of 370,000 active | O95551 | recombinant TDP2, T5PNP hydrolysis, p-nitrophenol absorbance 415 nm;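 active = inhibition above the mean of all tested compounds plus 3 SD, set per campaign, cut at about 25% in these data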;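 note: 0% = DMSO with enzyme and 100% = buffer with substrate but no TDP2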
Target sequence (O95551 whole entry, looked up): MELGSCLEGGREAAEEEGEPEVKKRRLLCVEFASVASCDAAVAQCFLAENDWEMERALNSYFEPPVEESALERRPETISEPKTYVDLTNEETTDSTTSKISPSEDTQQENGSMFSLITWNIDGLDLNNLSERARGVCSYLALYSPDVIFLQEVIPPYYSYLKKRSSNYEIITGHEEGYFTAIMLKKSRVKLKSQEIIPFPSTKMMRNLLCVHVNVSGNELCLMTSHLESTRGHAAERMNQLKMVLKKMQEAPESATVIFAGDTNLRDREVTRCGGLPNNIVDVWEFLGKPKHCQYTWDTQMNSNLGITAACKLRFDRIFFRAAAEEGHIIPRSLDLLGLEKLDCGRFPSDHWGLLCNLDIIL
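test system = human TDP2 enzyme | input = TDP2 enzyme at 120 nM final | medium = 50 mM Tris-HCl pH 7.5 with Mg2+, KCl, DTT, BSA | also added = T5PNP substrate, 5 mM | times = 2 h at 37 °C | technique = epi absorbance | benchmarks = high control without enzyme, low control DMSO plus TDP2 | replication = each compound tested once, singlicate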
* = called active by the depositor; i = inactive; x = no result shown.

SMILES	UCH37 DUB inh	HKDC1 inhibitor	CTSL1 counter	PAD4 FP inh	GSTO1 counter	TDP2 absorb
CCOC(=O)Cc1csc(N/N=C\c2ccc(N(C)C)cc2)n1	x	3	19*	-3	-1	-1
NC(=O)C(Cc1ccccc1)N1C(=O)c2ccccc2C1=O (centres undefined)	1	-2	19*	-13	2	-14
N#Cc1cccc(NC(=O)CSc2ccc3c4c(cccc24)C(=O)c2ccccc2-3)c1	10	11	9	7	36*	12
COc1cc2c(cc1OC)C(C1C(=O)CC(C)(C)CC1=O)N(C(=O)CCl)CC2 (centres undefined)	-3	-9	17*	-10	18	2
COC/C=C/C1=CC2=CC(=O)C(C)(OC(=O)c3cnc4ccccc4n3)C(=O)C2=CN1CCc1ccccn1 (centres undefined)	x	x	4	34*	-12	x
O=C(Cc1ccc(Br)c2ccccc12)NN=Cc1ccccn1	2	x	x	x	x	x
CCCOc1ccc(N2C(=O)CC(N(CCCO)C(=O)CC)C2=O)cc1 (centres undefined)	4	2	1	4	-2	1
COc1cc(C=NN2C(=O)c3ccccc3C2=O)ccc1O	4	x	x	x	x	x
Cc1cccc(C)c1NC(=O)CN(C)CC(=O)Nc1ccccc1Oc1ccccc1	28*	-8	-1	1	0	7
CCC1S/C(=N/N=Cc2ccco2)NC1=O (centres undefined)	16	x	x	x	x	x
Nc1ccc(O)c(C(=O)O)c1	x	x	-1	16*	76*	x
COc1cccc(N=Nc2c(N)[nH]n3c(=O)cc(-c4ccccc4)nc23)c1	11	-5	7	-5	1	7
CCOC(=O)c1sc(S(C)(=O)=O)c2c1CCc1conc1-2	-6	8	42*	-4	4	3
Cc1ccc2c(c1)Oc1ccc(NC(=O)CCl)cc1C(=O)N2	2	27	52*	0	92*	-13
Nc1nc(N)c(N=Nc2ccc(C(=O)O)cc2)c(N)n1	8	-4	3	3	5	11
O=C1NNC(c2ccccc2)=N/C1=C\c1ccccc1	23*	0	-4	-4	14	5
CCCn1c(SCC(=O)Nc2ccc(Cl)cn2)nnc1C1CC1	-1	-5	-2	-4	-6	-12
COc1ccc(C=NNC(=O)c2ccc(NC(=O)c3ccccc3Br)cc2)cc1	3	x	x	x	x	x
CC(=NNC(=O)c1ccc(F)cc1)c1cccc(NC(=O)c2cccc(F)c2)c1	4	x	x	x	x	x
O=C(C=NO)NCc1cccnc1	4	x	x	x	x	x
CCN1CCN(C(=O)Cn2ncc3c2-c2ccccc2OC3)CC1	3	-7	3	5	-6	-4
O=C(NN=Cc1ccc(F)cc1)c1cccc(NC(=O)c2ccccc2Cl)c1	5	x	x	x	x	x
C=CCc1cccc(C=NNC(=O)CNc2cccc3ccccc23)c1O	1	x	x	x	x	x
Nc1ccccc1SSc1ccccc1N	7	-24	2	8	-15	3
CNC(=O)c1cc(Oc2ccc(NC(=O)Nc3ccc(Cl)c(C(F)(F)F)c3)cc2)ccn1	31*	3	x	-6	x	0
SMILES	UCH37 DUB inh	HKDC1 inhibitor	CTSL1 counter	PAD4 FP inh	GSTO1 counter	TDP2 absorb
CC(C)c1onc(C(=O)NCc2ccccc2)c1[N+](=O)[O-]	-2	-9	18*	-2	37*	2
O=C(NNC(=O)c1cccc(-n2cccc2)c1)c1ccccc1	1	-6	x	-1	x	6
Cc1nc(N2N=C(c3ccc(Cl)cc3)CC2c2ccco2)sc1C(=O)N(C)C (centres undefined)	-188	-1	25*	-3	9	-11
CC(C)(C)c1cc[n+](-c2[nH]c(=O)sc2C=N/N=C(\[O-])c2ccccc2)cc1	21*	x	x	x	x	x
Cc1cccc(NS(=O)(=O)c2cc3c(cc2C)N(C)CCO3)c1	4	1	65*	4	7	5
Cc1ccc(NC2=C(Cl)C(=O)OC2OC(=O)c2ccco2)cc1 (centres undefined)	1	-4	81*	0	17	4
CC(=O)Nc1ccccc1-c1ccc(C)o1	-1	-5	1	1	6	8
FC(F)(F)c1ccc(C=NN2CCN(Cc3cccc4ccccc34)CC2)cc1	3	x	x	x	x	x
CC(=O)N1CCN(C(=O)c2cccc(S(=O)(=O)N3CCN(c4ccccc4)CC3)c2)CC1	-2	-2	x	6	x	6
O=C(NC1CCCC1)C(c1ccc(F)cc1)N(Cc1ccc(Cl)cc1)C(=O)CCl (centres undefined)	0	8	41*	-2	18	12
N/C(=N\OS(=O)(=O)c1ccc(Cl)cc1)c1ccncc1	3	-4	24*	-1	1	4
Cc1nc(N2CCN(c3ccccn3)CC2)c2c(C)c(C(=O)Nc3c(C)cc(Br)cc3C)sc2n1	-10	4	19*	0	2	14
Cc1onc(-c2c(Cl)cccc2Cl)c1C(=O)ON=C(C#N)c1c(Cl)cccc1Cl	6	x	x	x	x	x
CN1C(=O)C(CC(=O)Nc2ccccc2)SC1=Nc1nccs1 (centres undefined)	2	x	x	x	x	x
CN(C)CCN(Cc1ccccc1)c1ccnc(N(C)C)c1C#N	-27	-3	1	3	4	-7
Cc1ccc([N+](=O)[O-])c(C(=O)NN=Cc2cccs2)c1	8	x	x	x	x	x
Cc1cc(C(=O)O)ccc1-n1c(C)cc(/C=C(/C#N)C(=O)Nc2ccccc2)c1C	7	-4	0	0	-5	-20
CN(C(=O)CSc1ncnc2scc(-c3ccccc3)c12)C1CCS(=O)(=O)C1 (centres undefined)	-1	8	17*	1	6	1
O=C(COc1ccc(Cl)cc1)NCCCNC(=O)c1cccnc1	-1	-3	17*	-1	2	10
COC(=O)CCCC1=CC2=CC(=O)C(C)(OC(=O)c3ccc(Cl)nc3)C(=O)C2=CO1 (centres undefined)	x	x	-4	5	35*	x
CC1=C(/C=C/C(C)=C/C=C/C(C)=C/CO)C(C)(C)CCC1	78*	-2	4	-3	-13	-10
NC(=O)NNC(=S)Nc1cccc2ccccc12	-2	-2	91*	-1	5	0
CCOc1cc(N2CCOCC2)c(OCC)cc1NC(=O)CN1CCCC(C)C1 (centres undefined)	3	-2	45*	-4	1	5
CC(=NNc1ncc(Cl)cc1Cl)c1ccc(N2CCOCC2)cc1	-5	x	x	x	x	x
CC(C(=O)NCC1CCCCC1)N1CCN(S(=O)(=O)/C=C/c2ccccc2)CC1 (centres undefined)	2	-6	1	-3	35*	-3
CSc1ccc(C=NNC(=O)c2cccs2)cc1	-11	x	x	x	x	x
O=C1N=C(N2CCOCC2)S/C1=C/c1ccc(-c2ccccc2Cl)o1	-6	-3	34*	-1	-2	12
CCOc1ccc(N2C(=O)C(Cl)=C(Nc3ccccc3O)C2=O)cc1	5	-1	17*	-4	19	0
Cc1cccc2cc(-c3nc4c(C)cccn4c3NCc3ccco3)c(=O)[nH]c12	25*	-2	7	-8	-6	6

Bioassay records: PubChem BioAssay, several laboratories
